Measured values of several laboratories.
Lines come from different studies, so protocols differ.
Cell line: HCT-116
Observed: cell growth or viability

| Structure (SMILES) | method | time | IC50 |
| --- | --- | --- | --- |
| CCCCCCCCCCONC(N)=O | imaging |  | > 600 µM |
| CC(=O)c1ccc(-c2cccc(NC(=O)CCc3cccc4c3B(O)OC4)c2)cc1 | ATP luminescence | 72 h | 0.28 µM |
| CS(=O)(=O)c1nc(N)n(-c2ccc(C(=O)O)cc2)n1 | MTT |  | 48.5 µM |
| CC[C@H](C)C(=O)O[C@H]1C[C@H](O)C=C2C=C[C@H](C)[C@H](CC[C@@H](O)C[C@@H](O)CC(=O)O)[C@H]21 | SRB | 72 h | 1.57 µg/mL |
| COc1cc(CNC(=O)CCCC/C=C/C(C)C)ccc1OCc1cn(-c2ccc(C#N)cc2)nn1 | SRB |  | 10.5 µM |
| O=C(NC(=S)NCc1ccccc1)c1ccc2ccccc2c1 |  | 48 h | 4.55 µM |
| COCCCOc1ccnc(COc2ccc(NC(=O)Nc3ccc(OC)cc3)cc2)c1C | MTT | 72 h | 12.7 µM |
| COc1cc([C@@H]2c3cc4c(cc3[C@@H](O[C@@H]3O[C@@H]5CO[C@@H](C)O[C@H]5[C@H](O)[C@H]3O)[C@H]3COC(=O)[C@H]23)OCO4)cc(OC)c1O | MTS | 24 h | 29.6 µM |
| COc1c(C)cnc(COc2ccc(NC(=O)Nc3cc(F)cc(F)c3)cc2)c1C | MTT | 72 h | 10.8 µM |
| COc1cccc2c1C(=O)c1c(O)c3c(c(O)c1C2=O)C[C@@](O)(C(=O)CO)C[C@@H]3O[C@H]1C[C@H](N)[C@H](O)[C@H](C)O1 | SRB |  | 0.11 µM |
| CC[C@]1(O)C[C@H]2CN(CCc3c([nH]c4ccccc34)[C@@](C(=O)OC)(c3cc4c(cc3OC)N(C=O)[C@H]3[C@@](O)(C(=O)OC)[C@H](OC(C)=O)[C@]5(CC)C=CCN6CC[C@]43[C@@H]65)C2)C1 | fluorescence | 72 h | 0.0017 µM |
| O=C(NC(=S)Nc1ccccc1)c1ccc2ccccc2c1 |  | 48 h | 5.77 µM |
| O=C(O)c1ccc(-n2nc(Oc3ccccc3)nc2/N=C/c2cc([N+](=O)[O-])ccc2O)cc1 | MTT |  | 62.8 µM |
| O=C(/C=C/c1ccc(O)c(O)c1)O[C@@H]1C[C@](O)(C(=O)O)C[C@@H](O)[C@H]1O | WST-1 | 48 h | 27.9 µM |
| O=c1cc(CCl)c2ccc(O)cc2o1 | MTT | 36 h | 8.47 µM |
| CC1=C(O)C(=O)C=C2C1=CC=C1[C@@]2(C)CC[C@@]2(C)[C@@H]3C[C@](C)(C(=O)OCCCCCCCO)CC[C@]3(C)CC[C@]12C | MTT | 48 h | 0.93 µM |
| COc1cccc2c1C(=O)c1c(O)c3c(c(O)c1C2=O)C[C@@](O)(C(=O)CO)C[C@@H]3O[C@H]1C[C@H](N)[C@H](O)[C@H](C)O1 |  | 48 h | 1.02 µM |
| COc1cc(/C=N/c2nc(SC)nn2-c2ccc(C(=O)O)cc2)ccc1O | MTT |  | 61.1 µM |
| COc1ccnc(COc2ccc(NC(=O)Nc3cc(F)cc(F)c3)cc2)c1OC | MTT | 72 h | 25.7 µM |
| Cc1ccc([P+](CCCCCCCCCCONC(N)=O)(c2ccc(C)cc2)c2ccc(C)cc2)cc1 | imaging |  | 3.7 µM |
| COc1ccc(-c2nc(C(=O)Nc3nnc(-c4cc5ccccc5[nH]4)s3)cc3c2[nH]c2ccccc23)cc1 | MTT | 72 h | 4.78 µM |
| COCCCOC(=O)[C@]1(C)CC[C@]2(C)CC[C@]3(C)C4=CC=C5C(=CC(=O)C(O)=C5C)[C@]4(C)CC[C@@]3(C)[C@@H]2C1 | MTT | 48 h | 0.49 µM |
| COc1cc(CNC(=O)CCCC/C=C/C(C)C)ccc1O | SRB |  | 40.2 µM |
| O=c1cc(-c2ccc(O)c(O)c2)oc2cc(O)cc(O)c12 | WST-1 | 48 h | 11.1 µM |

| Structure (SMILES) | method | time | IC50 |
| --- | --- | --- | --- |
| CSc1nc(/N=C/c2cc(C)ccc2O)n(-c2ccc(C(=O)O)cc2)n1 | MTT |  | 43.9 µM |
| Cc1cc(C)n(-c2nc(Nc3ccc(Cl)cc3)nc(-n3nc(C)cc3C)n2)n1 | MTT | 72 h | 11 µM |
| O=c1c(O)c(-c2ccc(O)cc2)oc2cc(O)cc(O)c12 | WST-1 | 48 h | 44.7 µM |
| CC(C)C[C@H](NC(=O)[C@H](Cc1ccccc1)NC(=O)c1cnccn1)B(O)O | ATP luminescence |  | 0.0097 µM |
| CSc1nc(NC(=S)NCCc2ccccc2)n(-c2ccc(C(=O)O)cc2)n1 | MTT |  | 45.8 µM |
| COC(=O)/C=C1\S/C(=N\C(=O)c2ccc3ccccc3c2)N(C2CCCCC2)C1=O |  | 48 h | 12.2 µM |
| COc1c(C)cnc(COc2ccc(NC(=O)Nc3ccc(Cl)c(C(F)(F)F)c3)cc2)c1C | MTT | 72 h | 8.17 µM |
| O=C1Nc2c(C(F)(F)F)cccc2[C@@]1(c1ccc(O)cc1)c1ccc(OC(F)(F)F)cc1 | resazurin | 7 days | 0.093 µM |
| O=C(Nc1nnc(-c2cc3ccccc3[nH]2)s1)c1cc2c([nH]c3ccccc32)c(-c2ccc(Cl)cc2)n1 | MTT | 72 h | 5.98 µM |
| COCCCOc1ccnc(COc2ccc(NC(=O)Nc3ccc(Cl)c(C(F)(F)F)c3)cc2)c1C | MTT | 72 h | 10.1 µM |
| CC1CCC(OCn2c[n+](Cc3ccccc3)c3ccccc32)CC1 (centres unmarked) | MTT | 72 h | 21.9 µM |
| Cc1c(OCC(F)(F)F)ccnc1COc1ccc(NC(=O)Nc2cc(F)cc(F)c2)cc1 | MTT | 72 h | 52 µM |
| COC(=O)c1cc2ccc(O)cc2oc1=O | MTT | 36 h | > 20 µM |
| O=C(NC(=S)Nc1ccc([N+](=O)[O-])cc1)c1ccc2ccccc2c1 |  | 48 h | 6.09 µM |
| Cc1c(OCC(F)(F)F)ccnc1COc1ccc(NC(=O)Nc2ccc(Cl)c(C(F)(F)F)c2)cc1 | MTT | 72 h | 5.6 µM |
| CC(C)n1c(/C=C/C(O)CC(O)CC(=O)O)c(-c2ccc(F)cc2)c2ccccc21 (centres unmarked) | SRB | 72 h | 7.06 µg/mL |
| O=c1ccc2ccc(O)c(CO)c2o1 | MTT | 36 h | > 20 µM |
| Cc1c(OCC(F)(F)F)ccnc1COc1ccc(NC(=O)Nc2ccc(F)cc2)cc1 | MTT | 72 h | 6.35 µM |
| C=CC(=O)N1CCC[C@@H](n2nc(-c3ccc(Oc4ccccc4)cc3)c3c(N)ncnc32)C1 |  |  | > 10 µM |
| CC(=O)OCCOC(=O)[C@]1(C)CC[C@]2(C)CC[C@]3(C)C4=CC=C5C(=CC(=O)C(O)=C5C)[C@]4(C)CC[C@@]3(C)[C@@H]2C1 | MTT | 48 h | 0.47 µM |
| O=C(NC(=S)N1CCCCC1)c1ccc2ccccc2c1 |  | 48 h | 9.12 µM |
| COc1ccc2oc(=O)cc(CCl)c2c1 | MTT | 36 h | > 20 µM |
| O=C(Nc1nnc(-c2cc3ccccc3[nH]2)s1)c1cc2c([nH]c3ccccc32)c(-c2ccccc2)n1 | MTT | 72 h | 5.12 µM |
